According to ChEMBL document CHEMBL1157017, “Synthesis and pharmacological evaluation of new 5-(cyclo)alkyl-5-phenyl- and 5-spiroimidazolidine-2,4-dione derivatives. Novel 5-HT1A receptor agonist with potential antidepressant and anxiolytic activity” (Eur J Med Chem, 2010):
pKi: −log10 of the molar value. Activity calls are given as the source filed them. No cut-off for these calls is given here.

Tests used:
[1] = molecular target: T1, 5-hydroxytryptamine receptor 1A (Rattus norvegicus, UniProt P19327); test: Displacement of [3H]8OH-DPAT from 5HT1A in rat brain cerebral cortex; assay type: tissue-based
T1 sequence (P19327 whole entry): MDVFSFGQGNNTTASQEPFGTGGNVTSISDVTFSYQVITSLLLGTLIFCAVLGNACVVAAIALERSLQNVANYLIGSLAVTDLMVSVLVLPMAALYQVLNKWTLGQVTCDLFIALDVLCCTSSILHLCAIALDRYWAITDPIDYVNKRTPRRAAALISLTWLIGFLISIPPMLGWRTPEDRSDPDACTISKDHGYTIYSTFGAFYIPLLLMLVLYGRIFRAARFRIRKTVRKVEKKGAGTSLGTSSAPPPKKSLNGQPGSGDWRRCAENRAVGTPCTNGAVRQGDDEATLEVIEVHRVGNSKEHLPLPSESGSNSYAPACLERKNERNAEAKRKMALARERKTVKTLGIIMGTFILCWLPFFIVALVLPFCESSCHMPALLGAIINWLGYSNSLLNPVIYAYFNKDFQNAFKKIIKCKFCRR
How it was run: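 Rat cerebral cortex membranes (9 mg wet weight) in 50 mM Tris-HCl pH 7.7 with pargyline, CaCl2 and 0.1% ascorbic acid. Incubated 15 min at 37 °C with 1 nM [3H]-8-OH-DPAT and compound at 10^-10–10^-4 M. Nonspecific binding defined with serotonin. GF/B filtration and scintillation counting, in duplicate, with iterative curve fitting.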

[2] = molecular target: 5-hydroxytryptamine receptor 2A (Rattus norvegicus, UniProt P14842); test: Displacement of [3H]ketanserin from 5HT2A in rat brain cerebral cortex; assay type: tissue-based
5-hydroxytryptamine receptor 2A, sequence (P14842 whole entry): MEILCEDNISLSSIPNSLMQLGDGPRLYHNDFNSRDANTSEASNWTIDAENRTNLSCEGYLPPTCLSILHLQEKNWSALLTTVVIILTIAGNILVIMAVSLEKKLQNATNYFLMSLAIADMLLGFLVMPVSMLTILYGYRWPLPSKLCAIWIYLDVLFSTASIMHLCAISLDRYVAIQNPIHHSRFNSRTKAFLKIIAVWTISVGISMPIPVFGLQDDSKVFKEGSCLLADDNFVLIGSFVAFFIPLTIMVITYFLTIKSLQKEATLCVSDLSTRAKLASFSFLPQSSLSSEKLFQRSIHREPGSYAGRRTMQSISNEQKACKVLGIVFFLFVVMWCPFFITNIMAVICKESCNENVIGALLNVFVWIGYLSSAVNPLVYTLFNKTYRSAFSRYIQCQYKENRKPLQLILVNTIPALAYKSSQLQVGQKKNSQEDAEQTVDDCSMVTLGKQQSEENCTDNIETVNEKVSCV
How it was run: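 Rat cerebral cortex membranes in 50 mM Tris-HCl pH 7.7 were incubated 20 min at 37 °C with 0.6 nM [3H]-ketanserin and compound at 10^-10–10^-4 M. Mianserin served as displacer. Filtration through GF/B, scintillation counting, in duplicate, with iterative curve fitting.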

[3] = molecular target: T2, 5-hydroxytryptamine receptor 1A (Rattus norvegicus) (UniProt P19327); test: Antagonist activity at presynaptic 5HT1A receptor in rat brain cerebral cortex at 20 ug/ml; assay type: functional, tissue-based; details: filed as antagonist
T2 sequence (whole entry): T1 sequence (P19327 whole entry)

[4] = molecular target: T2, 5-hydroxytryptamine receptor 1A (Rattus norvegicus); test: Antagonist activity at postsynaptic 5HT1A receptor in rat brain cerebral cortex at 20 ug/ml; assay type: functional, tissue-based; details: filed as antagonist
Mus musculus [5] = test: Anxiolytic-like activity in Swiss albino mouse assessed as number of punished crossing at 10 mg/kg, ip after 60 mins by four-plate test (RVb = 3.8 +/- 0.2); assay type: functional; details: route intraperitoneal
Mus musculus [6] = test: Anxiolytic-like activity in Swiss albino mouse assessed as number of punished crossing at 20 mg/kg, ip after 60 mins by four-plate test (RVb = 3.8 +/- 0.2); assay type: functional; details: route intraperitoneal
Mus musculus [7] = test: Anxiolytic-like activity in Swiss albino mouse assessed as number of punished crossing at 30 mg/kg, ip after 60 mins by four-plate test (RVb = 3.8 +/- 0.2); assay type: functional; details: route intraperitoneal
[8] = molecular target: 5-hydroxytryptamine receptor 2A (Rattus norvegicus) (UniProt P14842); test: Antagonist activity at postsynaptic 5HT2A receptor in rat brain cerebral cortex at 20 ug/ml; assay type: functional, tissue-based; details: filed as antagonist
5-hydroxytryptamine receptor 2A (Rattus norvegicus), sequence (P14842 whole entry): as above

D(2) dopamine receptor = D(2) dopamine receptor (Rattus norvegicus, UniProt P61169); test: Displacement of [3H]spiperone from dopamine D2 receptor in rat brain striatum
D(2) dopamine receptor, sequence (P61169 whole entry): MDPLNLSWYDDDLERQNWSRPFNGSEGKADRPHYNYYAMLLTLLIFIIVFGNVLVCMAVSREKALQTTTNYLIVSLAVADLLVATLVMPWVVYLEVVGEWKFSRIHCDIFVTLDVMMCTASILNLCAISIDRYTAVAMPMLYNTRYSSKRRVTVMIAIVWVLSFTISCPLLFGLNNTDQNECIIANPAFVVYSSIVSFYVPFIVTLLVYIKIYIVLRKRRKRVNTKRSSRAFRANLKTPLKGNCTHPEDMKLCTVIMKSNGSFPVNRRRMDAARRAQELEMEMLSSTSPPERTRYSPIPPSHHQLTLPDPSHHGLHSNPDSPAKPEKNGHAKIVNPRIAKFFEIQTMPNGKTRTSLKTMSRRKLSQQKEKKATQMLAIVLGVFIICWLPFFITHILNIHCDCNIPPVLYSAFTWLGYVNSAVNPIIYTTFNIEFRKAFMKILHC

[9] = molecular target: T2, 5-hydroxytryptamine receptor 1A (Rattus norvegicus); test: Agonist activity at presynaptic 5HT1A receptor in rat brain cerebral cortex at 20 ug/ml; assay type: functional, tissue-based; details: filed as agonist
[10] = molecular target: T2, 5-hydroxytryptamine receptor 1A (Rattus norvegicus); test: Agonist activity at postsynaptic 5HT1A receptor in rat brain cerebral cortex at 20 ug/ml; assay type: functional, tissue-based
Mus musculus [11] = test: Antidepressant-like activity in Swiss mouse assessed as immobilization time at 5 mg/kg, ip after 30 mins by forced swim test (RVb = 181.4 +/- 4.9 s); assay type: functional; details: route intraperitoneal
Mus musculus [12] = test: Antidepressant-like activity in Swiss mouse assessed as immobilization time at 10 mg/kg, ip after 30 mins by forced swim test (RVb = 181.4 +/- 4.9 s); assay type: functional; details: route intraperitoneal
Mus musculus [13] = test: Antidepressant-like activity in Swiss mouse assessed as immobilization time at 20 mg/kg, ip after 30 mins by forced swim test (RVb = 181.4 +/- 4.9 s); assay type: functional; details: route intraperitoneal
Mus musculus [14] = test: […] in Swiss albino mouse assessed as number of […] crossing of the light beam during 6 mins at 20 mg/kg, ip measured after 30 mins postdose […] (RVb = 107.1 +/- 8.5); assay type: functional; details: route intraperitoneal
Mus musculus [15] = test: […] in Swiss albino mouse assessed as number of […] crossing of the light beam during 30 mins at 10 mg/kg, ip measured after 30 mins postdose […] (RVb = 249.2 +/- 21); assay type: functional; details: route intraperitoneal
Mus musculus [16] = test: […] in Swiss albino mouse assessed as number of […] crossing of the light beam during 30 mins at 20 mg/kg, ip measured after 30 mins postdose […] (RVb = 249.2 +/- 21); assay type: functional; details: route intraperitoneal
Mus musculus [17] = test: Anxiolytic-like activity in Swiss albino mouse assessed as number of punished crossing at 5 mg/kg, ip after 30 mins by four-plate test (RVb = 3.8 +/- 0.2); details: route intraperitoneal
Mus musculus [18] = test: Anxiolytic-like activity in Swiss albino mouse assessed as number of punished crossing of the light beam during 6 mins at 10 mg/kg, ip measured after 30 mins postdose (RVb = 107.1 +/- 8.5); details: route intraperitoneal
Mus musculus [19] = test: Anxiolytic-like activity in Swiss albino mouse assessed as number of punished crossing at 10 mg/kg, ip after 60 mins by four-plate test (RVb = 4.2 +/- 0.4); assay type: functional; details: route intraperitoneal
Mus musculus [20] = test: Anxiolytic-like activity in Swiss albino mouse assessed as number of punished crossing at 20 mg/kg, ip after 60 mins by four-plate test (RVb = 4.2 +/- 0.4); assay type: functional; details: route intraperitoneal
Mus musculus [21] = test: Anxiolytic-like activity in Swiss albino mouse assessed as number of punished crossing at 30 mg/kg, ip after 60 mins by four-plate test (RVb = 4.2 +/- 0.4); assay type: functional; details: route intraperitoneal
[22] = Agonist activity at presynaptic 5HT1A receptor in brain cerebral cortex at 20 ug/ml
Mus musculus [23] = test: […] in Swiss albino mouse assessed as number of […] crossing of the light beam during 30 mins at 10 mg/kg, ip measured after 30 mins postdose […] (RVb = 210.7 +/- 17.7); assay type: functional; details: route intraperitoneal
Mus musculus [24] = test: […] in Swiss albino mouse assessed as number of […] crossing of the light beam during 30 mins at 20 mg/kg, ip measured after 30 mins postdose […] (RVb = 210.7 +/- 17.7); assay type: functional; details: route intraperitoneal
Mus musculus [25] = test: Antidepressant-like activity in Swiss mouse assessed as immobilization time at 10 mg/kg, ip after 30 mins by forced swim test (RVb = 167.1 +/- 6.7 s); assay type: functional; details: route intraperitoneal
Mus musculus [26] = test: Antidepressant-like activity in Swiss mouse assessed as immobilization time at 20 mg/kg, ip after 30 mins by forced swim test (RVb = 167.1 +/- 6.7 s); assay type: functional; details: route intraperitoneal
Mus musculus [27] = test: […] in Swiss albino mouse assessed as number of […] crossing of the light beam during 6 mins at 10 mg/kg, ip measured after 30 mins postdose […] (RVb = 94.8 +/- 4.1); assay type: functional; details: route intraperitoneal
Mus musculus [28] = test: […] in Swiss albino mouse assessed as number of […] crossing of the light beam at 20 mg/kg, ip measured after 30 mins postdose […] (RVb = 94.8 +/- 4.1); details: route intraperitoneal

SMILES | pKi [1] | pKi [2] | Activity [4] | Activity [8] | pKi (D(2) dopamine receptor) | Activity [9] | further results
O=C1NC2(CCc3ccccc32)C(=O)N1CCCN1CCN(c2ccccc2)CC1 (racemic) | 7.01 | 7.52 | – | Antagonist | 4.81 | – | –
O=C1NC2(CCCc3ccccc32)C(=O)N1CCCN1CCN(c2cccc(Cl)c2)CC1 (racemic) | 6.46 | 7.46 | – | Antagonist | 5.74 | – | –
CC1(c2ccccc2)NC(=O)N(CCCN2CCN(c3ccccc3)CC2)C1=O (racemic) | 6.34 | 7.16 | – | – | – | – | –
O=C1NC2(CCCc3ccccc32)C(=O)N1CCCN1CCN(c2ccccc2)CC1 (racemic) | 7.06 | 7.60 | – | Antagonist | 6.17 | – | –
O=C1NC(c2ccccc2)(C2CC2)C(=O)N1CCCN1CCN(c2ccccc2)CC1 (racemic) | 7.17 | 7.00 | – | – | – | – | Activity [10]: inactive; Activity [22]: inactive
CN(C)CCCN1c2ccccc2CCc2ccccc21 [IMIPRAMINE] | – | – | – | – | – | – | Activity (Mus musculus [23]): 208.7; Activity (Mus musculus [24]): 141.6; Time (Mus musculus [25]): 149.1 s; Time (Mus musculus [26]): 107.8 s; Activity (Mus musculus [27]): 94.4; Activity (Mus musculus [28]): 89.1

Continued by rising pKi [1], values first:

pKi [1] | pKi [2] | Activity [4] | Activity [8] | pKi (D(2) dopamine receptor) | Activity [9] | SMILES | further results
7.31 | 6.19 | Antagonist | – | – | Agonist | COc1ccccc1N1CCN(CCCN2C(=O)NC3(CCc4ccccc43)C2=O)CC1 (racemic) | –
7.33 | 6.14 | – | – | – | Agonist | COc1ccccc1N1CCN(CCCN2C(=O)NC(C)(c3ccccc3)C2=O)CC1 (racemic) | Activity [10]: inactive
7.42 | 7.28 | Antagonist | Antagonist | 5.21 | Agonist | O=C1NC2(CCc3ccccc32)C(=O)N1CCCN1CCN(c2cccc(Cl)c2)CC1 (racemic) | Activity (Mus musculus [19]): 4; Activity (Mus musculus [20]): 4.2; Activity (Mus musculus [21]): 4.2
7.54 | 6.51 | Antagonist | – | 5.41 | – | CC1(c2ccccc2)NC(=O)N(CCCN2CCN(c3cccc(Cl)c3)CC2)C1=O (racemic) | Activity [22]: inactive
7.64 | 6.55 | – | – | – | Agonist | COc1ccccc1N1CCN(CCCN2C(=O)NC3(CCCc4ccccc43)C2=O)CC1 (racemic) | Activity ([10]; filed as agonist): Agonist; Time (Mus musculus [11]): 161.2 s; Time (Mus musculus [12]): 121.4 s; Time (Mus musculus [13]): 103.1 s; Activity (Mus musculus [5]): 5.9; Activity (Mus musculus [6]): 4.4; Activity (Mus musculus [14]): 111.6; Activity (Mus musculus [15]): 212.9; Activity (Mus musculus [16]): 225.3; Activity (Mus musculus [17]): 3.9; Activity (Mus musculus [18]): 110
7.89 | 7.11 | Antagonist | – | – | – | O=C1NC(c2ccccc2)(C2CC2)C(=O)N1CCCN1CCN(c2cccc(Cl)c2)CC1 (racemic) | Activity [3]: Antagonist; Activity (Mus musculus [5]): 3.8; Activity (Mus musculus [6]): 3.9; Activity (Mus musculus [7]): 3.7
7.96 | 6.15 | – | – | – | Agonist | COc1ccccc1N1CCN(CCCN2C(=O)NC(c3ccccc3)(C3CC3)C2=O)CC1 (racemic) | Activity [10]: inactive
